Measurements taken from ChEMBL document CHEMBL1221409, “Antioxidant and anti-inflammatory phenylpropanoid derivatives from Calamus quiquesetinervius” (J Nat Prod, 2010).

Columns and labels:
[1] = test system: Radical scavenging activity; assay: Antioxidant activity assessed as DPPH radical scavenging activity after 30 mins by ELISA reader; type: functional
How it was run: (§1)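 Radical scavenging was tested with Trolox and quercetin as positive controls. Values are from three replicates, reported as means ± SD and expressed as IC50.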

[2] = Antioxidant activity assessed as hydroxyl radical scavenging activity by chemiluminescence analysis; type: functional; how it was run: as §1
[3] = Antioxidant activity assessed as superoxide radical scavenging activity by chemiluminescence analysis; type: functional
How it was run: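 Superoxide (·O2−) scavenging was tested with Trolox and quercetin as positive controls. Values are from three replicates, reported as means ± SD.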

RAW264.7 = assay: Antiinflammatory activity against LPS-stimulated mouse RAW264.7 cells assessed as inhibition of NO production after 24 hrs; type: functional, cell-based; details: RAW264.7, 24 h
How it was run: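 RAW 264.7 macrophages were stimulated with LPS in the presence of the test agent for 24 h. Inhibition of NO production was expressed as IC50, with quercetin as the reference.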

[4] = Cytotoxicity against mouse RAW264.7 cells assessed as cell viability upto 100 uM by MTS assay; type: cell-based; details: read-out: Activity
How it was run: (§2)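 RAW 264.7 cells were incubated 24 h with the agent at various concentrations up to 100 µM, with or without LPS in the medium. Cell viability was read by MTS assay.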

[5] = Cytotoxicity against LPS-stimulated mouse RAW264.7 cells assessed as cell viability upto 100 uM by MTS assay; type: cell-based; details: LPS-stimulated RAW264.7 cells, read-out: Activity; how it was run: as §2

Structure (SMILES) | IC50 [1] | IC50 [2] | IC50 [3] | IC50 (RAW264.7) | viability [4] | viability [5]
COc1cc(/C=C/C(=O)OC[C@H]2O[C@@](CO)(O[C@H]3O[C@H](COC(C)=O)[C@@H](OC(=O)/C=C/c4ccc(O)cc4)[C@H](O)[C@H]3O)[C@@H](OC(=O)/C=C/c3ccc(O)c(OC)c3)[C@@H]2O)ccc1O | 64.4 µM | 8.4 µM | > 200 µM | 9.5 µM | > 90% | > 90%
COc1cc([C@H]2Oc3c(OC)cc(/C=C/COC(=O)c4ccc(O)cc4)cc3[C@@H]2COC(=O)c2ccc(O)cc2)cc(OC)c1O [QUIQUESETINERVIUSIN B] |  | 25.7 µM | > 200 µM | 223 µM | > 90% | > 90%
Cc1c(C)c2c(c(C)c1O)CCC(C)(C(=O)O)O2 (configuration not stated) [TROLOX] | 32.9 µM | 4.31 µM | 25.3 µM |  |  | 
O=c1c(O)c(-c2ccc(O)c(O)c2)oc2cc(O)cc(O)c12 [QUERCETIN] |  |  |  | 34.5 µM |  | 
COc1cc(/C=C/C(=O)OC[C@H]2O[C@@](CO)(O[C@H]3O[C@H](CO)[C@@H](OC(=O)/C=C/c4ccc(O)c(OC)c4)[C@H](O)[C@H]3OC(C)=O)[C@@H](OC(=O)/C=C/c3ccc(O)c(OC)c3)[C@@H]2O)ccc1O | 69.1 µM | 3.6 µM | 184 µM | 42.1 µM | > 90% | > 90%
CCO[C@H](c1ccc(O)c(OC)c1)[C@H](COC(=O)c1ccc(O)cc1)Oc1ccc(/C=C/COC(=O)c2ccc(O)cc2)cc1OC (relative stereo) [QUIQUESETINERVIUSIN C] | > 100 µM | 16.6 µM | > 200 µM | 95.7 µM | > 90% | > 90%
COc1cc([C@H](O)[C@H](CO)Oc2c(OC)cc(-c3cc(=O)c4c(O)cc(O)cc4o3)cc2OC)ccc1O [SALCOLIN B] | > 100 µM | 13.3 µM | > 200 µM | 29.5 µM | > 90% | > 90%
COc1cc(/C=C/C(=O)OC[C@H]2O[C@@](CO)(O[C@H]3O[C@H](CO)[C@@H](OC(=O)/C=C/c4ccc(O)c(OC)c4)[C@H](O)[C@H]3O)[C@@H](OC(=O)/C=C/c3ccc(O)c(OC)c3)[C@@H]2O)ccc1O | 62.5 µM | 6.8 µM | > 200 µM | 78.1 µM | > 90% | > 90%
COc1cc(C2Oc3c(OC)cc(/C=C/C=O)cc3C2COC(=O)c2ccc(O)cc2)ccc1O (configuration not stated) | > 100 µM | 19.1 µM | > 200 µM | 69 µM | > 90% | > 90%
COc1cc(/C=C/C(=O)OC[C@H]2O[C@@](CO)(O[C@H]3O[C@H](COC(C)=O)[C@@H](OC(=O)/C=C/c4ccc(O)c(OC)c4)[C@H](O)[C@H]3O)[C@@H](OC(=O)/C=C/c3ccc(O)c(OC)c3)[C@@H]2O)ccc1O | 99.6 µM | 7.4 µM | > 200 µM | 60.3 µM | > 90% | > 90%
COc1cc([C@H]2Oc3c(OC)cc(/C=C/COC(=O)c4ccc(O)cc4)cc3[C@@H]2COC(=O)c2ccc(O)cc2)ccc1O [QUIQUESETINERVIUSIN A] |  | 23.7 µM | > 200 µM | 23.4 µM | > 90% | > 90%
COc1cc(/C=C/C(=O)OC[C@H]2O[C@@](CO)(O[C@H]3O[C@H](CO)[C@@H](OC(=O)/C=C/c4ccc(O)cc4)[C@H](O)[C@H]3OC(C)=O)[C@@H](OC(=O)/C=C/c3ccc(O)c(OC)c3)[C@@H]2O)ccc1O | 68.4 µM | 5.5 µM | > 200 µM | 9.2 µM | > 90% | > 90%
